Source: PubChem (The Scripps Research Institute Molecular Screening Center)
MMP13 inh – blocks human MMP13 activity | MMP-13 fTHP FRET cleavage, Mca fluorescence | inhibition, % at 4 µM | AID 570 | 65,000 compounds, 0.07% hits;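 active = inhibition above the mean of compound-free control plate wells plus 3 SD, cut at about 14% in these data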;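 note: 0% = DMSO wells and 100% = wells with reference MMP-13 inhibitor after basal subtraction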
SF1 activator – SF-1 (human) activation. Q13285. CHO-K1 Gal4-SF-1 LBD luciferase reporter; % increase over DMSO SF-1-specific signal. activation, % at 10 µM. 65,000 compounds, 1.9% hits;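 active = activation above the mean activation of all tested compounds plus 3 SD, cut at about 50% in these data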
Target sequence (Q13285 whole entry, looked up, the tested form may be a part): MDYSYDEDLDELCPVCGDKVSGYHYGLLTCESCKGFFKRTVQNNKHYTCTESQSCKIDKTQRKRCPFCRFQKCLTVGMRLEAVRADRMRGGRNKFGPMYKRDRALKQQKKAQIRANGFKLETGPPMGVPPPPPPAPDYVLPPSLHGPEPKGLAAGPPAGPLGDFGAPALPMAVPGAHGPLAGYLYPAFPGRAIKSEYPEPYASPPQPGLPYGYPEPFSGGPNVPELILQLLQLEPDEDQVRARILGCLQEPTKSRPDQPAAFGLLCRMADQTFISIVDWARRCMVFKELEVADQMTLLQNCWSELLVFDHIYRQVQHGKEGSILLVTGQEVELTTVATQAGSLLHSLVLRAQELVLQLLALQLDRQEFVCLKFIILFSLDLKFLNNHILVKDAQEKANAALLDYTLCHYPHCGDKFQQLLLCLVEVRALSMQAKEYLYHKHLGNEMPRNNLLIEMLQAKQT
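Material: CHO-K1 cells with Gal4–hSF-1 LBD chimera plus Gal4-driven luciferase / Input: 4,000 CHO-K1 cells per well / Incubation: compound exposure 20 h at 37 °C / Signal: luminescence read 15 min after SteadyLite luciferase reagent, after room-temperature equilibration / Read-out: percent activation versus DMSO / Benchmarks: DMSO negative control and −SF1 background wells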
PKA kinase inh – blocks human protein kinase A activity; 65,000 compounds, 0.1% hits; P17612; inhibition, % at 6 µM; AID 524; PKA Kemptide phosphorylation, Kinase-Glo ATP luminescence;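 active = inhibition above the screen-wide mean inhibition plus 3 SD, cut at about 21% in these data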
JNK3 blocker – JNK3 (human) kinase inhibition; purified JNK3 kinase activity, HTS; AID 746; 60,000 compounds, 0.61% hits; inhibition, % at 8 µM; P53779; in the data active = inhibition above about 17%;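 note: 0% = DMSO and 100% = reference inhibitor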
RORA act – RORA (human) activation. CHO-K1 Gal4-RORA LBD luciferase reporter, luminescence; percent increase over mock-subtracted basal signal. activation, % at 10 µM. 65,000 compounds, 1.5% hits;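 active = activation above the mean of all tested compounds plus 3 SD, cut at about 49% in these data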;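 note: 0% = DMSO-treated RORA cells and 100% = added signal equal to DMSO minus mock-transfected cells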
ROCK2 inh – blocks human Rho kinase 2 activity. O75116. purified ROCK2, Kinase-Glo ATP depletion luminescence. inhibition, % at 6 µM. 60,000 compounds, 0.35% hits;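 active = inhibition above the screen-wide mean inhibition plus 3 SD, cut at about 18% in these data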;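 note: plate controls were DMSO wells for no effect and Y-27632 control wells after no-enzyme background subtraction for full effect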
* marks the source's active call; other numbers are inactive results. Shown are actives, neighbours in structure and some others; about 3.4% of the full set was active somewhere.

What do the screens show for `Cc1cc(C)n2nc(SCC3COc4ccccc4O3)nc2n1` (stereo not drawn)?
MMP13 inh: -3.1; SF1 activator: 54.9*; PKA kinase inh: -0.1; JNK3 blocker: -1.1; RORA act: 28.6; ROCK2 inh: -1.8

Results for COc1ccc(CCn2c(=N)c(C#N)cc3c(=O)n4ccccc4nc32)cc1 ?
MMP13 inh: -15.8; SF1 activator: -16.5; PKA kinase inh: -3.3; JNK3 blocker: -4.2; RORA act: -10.3; ROCK2 inh: -13.2

How did COc1ccccc1NC(=O)c1ccc(-c2ccccc2F)o1 do in these assays?
MMP13 inh: 3.5; SF1 activator: 26.3; PKA kinase inh: 9.3; JNK3 blocker: -9.1; RORA act: 22.7; ROCK2 inh: 7.4

How did CCOc1nc(-c2ccccc2)ccc1-c1noc(COC)n1 do in these assays?
MMP13 inh: -2.7; SF1 activator: -4.7; PKA kinase inh: -5.5; RORA act: 2.9

Results for Cc1ccccc1-n1nc(C)c2cc(C(=O)N3CCOCC3)sc21 ?
MMP13 inh: -6.9; SF1 activator: 9.8; PKA kinase inh: 1.8; JNK3 blocker: 23.2*; RORA act: 3.9; ROCK2 inh: 3.5

How did Oc1ccc(-c2nnc(SCC3CCCCC3)o2)cc1 do in these assays?
MMP13 inh: -6.1; SF1 activator: 63.7*; PKA kinase inh: 6.2; JNK3 blocker: 8.8; RORA act: 59.0*; ROCK2 inh: 2.1

What do the screens show for `CNC(=O)c1cc2c(=O)n3cccc(C)c3nc2n(C(C)C)c1=N`?
MMP13 inh: inactive; SF1 activator: -5.2; PKA kinase inh: 3.2; JNK3 blocker: -4.2; RORA act: -6.0; ROCK2 inh: 1.6

How did Cc1cc(NC(=O)CSc2cn(C)c3ccccc23)no1 do in these assays?
MMP13 inh: 5.4; SF1 activator: -17.8; PKA kinase inh: 1.8; JNK3 blocker: -1.4; RORA act: -14.7; ROCK2 inh: -0.4

How did S=C(c1ccc(-c2cccc(Cl)c2)o1)N1CCOCC1 do in these assays?
MMP13 inh: 0.2; SF1 activator: 33.6; PKA kinase inh: -1.0; JNK3 blocker: -2.7; RORA act: 61.1*; ROCK2 inh: 0.1

How did CCOC(=O)c1sc(NC(=O)c2ccc3ncsc3c2)nc1C do in these assays?
MMP13 inh: -6.3; SF1 activator: 76.5*; PKA kinase inh: -3.5; JNK3 blocker: -2.2; RORA act: 20.1; ROCK2 inh: 1.9

What do the screens show for `CCN1C(=S)SC(=O)C1=C1C=C(C)N(CCOC)C(C)=C1`?
MMP13 inh: 26.8*; SF1 activator: -6.0; PKA kinase inh: 7.5; RORA act: 24.0

Results for Cc1cnc(-c2nnc(N(C)C(=O)c3ccncc3)s2)cn1 ?
MMP13 inh: -5.4; SF1 activator: 0.3; PKA kinase inh: -1.7; JNK3 blocker: 2.9; RORA act: 7.7; ROCK2 inh: -2.2

How did CN(C)C(=O)c1ccc(COc2ccccc2Br)o1 do in these assays?
MMP13 inh: -1.1; SF1 activator: 48.7; PKA kinase inh: 4.0; JNK3 blocker: 4.4; RORA act: 40.7; ROCK2 inh: 7.1

Results for Cc1cc(NC(=O)CSc2nc(-c3ccccc3)cs2)no1 ?
MMP13 inh: 4.6; SF1 activator: -9.8; PKA kinase inh: 12.4; JNK3 blocker: 1.6; RORA act: -22.3; ROCK2 inh: 18.3*

What do the screens show for `Cc1ccc(C(=O)Nc2ncc(Cc3ccc(F)cc3)s2)o1`?
MMP13 inh: -1.3; SF1 activator: 119.2*; PKA kinase inh: 7.2; JNK3 blocker: -1.7; RORA act: 16.5; ROCK2 inh: 1.9

What do the screens show for `CCn1c(=O)c(C2=NS(=O)(=O)c3ccccc3N2)c(O)c2ccccc21`?
MMP13 inh: 2.1; SF1 activator: -21.7; PKA kinase inh: 10.1; JNK3 blocker: 1.9; RORA act: -4.5; ROCK2 inh: 1.5

Results for Cc1cc(N)n2ncc(-c3ccccc3)c2n1 ?
MMP13 inh: -9.5; SF1 activator: 75.3*; PKA kinase inh: 9.6; RORA act: 88.5*

How did c1ccc2c(c1)CCCN2c1nc2ccccc2n2cnnc12 do in these assays?
MMP13 inh: 3.5; SF1 activator: 54.5*; PKA kinase inh: 5.7; JNK3 blocker: 1.5; RORA act: 36.7; ROCK2 inh: -1.6

How did CCOC(=O)Cn1cnc2c(cnn2-c2ccc(Cl)cc2)c1=O do in these assays?
MMP13 inh: -12.8; SF1 activator: 24.3; PKA kinase inh: 2.7; JNK3 blocker: 5.0; RORA act: 11.7; ROCK2 inh: 0.1

What do the screens show for `CCc1cc2c(=O)c(-c3nc4ccccc4[nH]3)coc2c(CN2CCCC(C)C2)c1O` (stereo not drawn)?
MMP13 inh: -6.3; SF1 activator: 3.0; PKA kinase inh: 4.2; JNK3 blocker: -0.3; RORA act: 20.5; ROCK2 inh: 0.6

Results for Cc1ccc(-c2csc(N3CCC(NS(=O)(=O)c4ccc5c(c4)OCCO5)CC3)n2)cc1 ?
MMP13 inh: -0.9; SF1 activator: -53.2; PKA kinase inh: 10.1; JNK3 blocker: -1.6; RORA act: -69.5; ROCK2 inh: 4.9

How did Cn1c(=O)n(CCc2ccccc2)c(=O)c2c1nc1n2CCN1c1ccccc1 do in these assays?
MMP13 inh: -8.1; SF1 activator: -13.5; PKA kinase inh: 10.6; JNK3 blocker: -4.0; RORA act: 0.4; ROCK2 inh: 4.3

What do the screens show for `N#CC(C#N)=c1ccc2c(c1)NC1(CCCCC1)N=2`?
MMP13 inh: -11.7; SF1 activator: -64.6; PKA kinase inh: 5.7; JNK3 blocker: -17.3; RORA act: -58.1; ROCK2 inh: 4.3

What do the screens show for `COC(=O)Cn1c(C)nc2c(sc3nc(C)cc(C)c32)c1=O`?
MMP13 inh: -3.8; SF1 activator: 50.1*; PKA kinase inh: 6.5; JNK3 blocker: 5.4; RORA act: 39.9; ROCK2 inh: 2.5

How did O=C(Nc1cc2nn(-c3ccccc3)nc2cc1Cl)c1ccco1 do in these assays?
MMP13 inh: -8.2; SF1 activator: 72.7*; PKA kinase inh: 1.8; JNK3 blocker: -4.0; RORA act: 25.4; ROCK2 inh: 4.9

Results for CCCCOC(=O)Nc1ccc(N2CCOCC2)cc1 ?
MMP13 inh: 6.4; SF1 activator: 35.2; PKA kinase inh: 8.0; JNK3 blocker: -5.7; RORA act: 41.8; ROCK2 inh: 6.0

What do the screens show for `CC(C)OC(=O)c1c2nc3ccccc3nc2n2c1[nH]c(=O)c1ccccc12`?
MMP13 inh: -21.5; SF1 activator: -8.1; PKA kinase inh: 5.3; JNK3 blocker: 7.6; RORA act: 27.4; ROCK2 inh: -9.5

What do the screens show for `COc1ccccc1OCc1csc(NC(=O)c2ccco2)n1`?
MMP13 inh: -2.2; SF1 activator: 66.7*; PKA kinase inh: 6.1; JNK3 blocker: -1.6; RORA act: 21.2; ROCK2 inh: 5.0

What do the screens show for `COc1ccc(C2C(C(C)=O)=C(C)N=c3s/c(=C\c4cc(C)n(C)c4C)c(=O)n32)c(OC)c1` (stereo not drawn)?
MMP13 inh: 18.3*; SF1 activator: -6.1; PKA kinase inh: -2.4; JNK3 blocker: -4.2; RORA act: -5.9; ROCK2 inh: 0.5

What do the screens show for `COc1ccc(-c2nnc(SC(C)C(=O)Nc3ccc4c(c3)OCCO4)o2)cc1` (stereo not drawn)?
MMP13 inh: -6.4; SF1 activator: 49.6*; PKA kinase inh: 8.0; JNK3 blocker: -2.9; RORA act: 25.3; ROCK2 inh: 6.6
